Tests used:
Leishmania guyanensis = assay: Antileishmanial activity against Leishmania guyanensis MHOM/BR/95/IOCL-2092 promastigotes after 24 hrs; assay type: functional, organism-based
In short: (§1)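 Promastigotes grown in Schneider's Drosophila medium with 20% (v/v) heat-inactivated FCS, harvested late-log; log-phase cells at 4.0 × 10⁶ cells/mL in 96-well trays, 26 °C, 95% air/5% CO₂. Compounds in DMSO, 160–0.16 μg/mL, triplicate per concentration. Viability counted by Neubauer chamber after 24 h; IC50 = concentration inhibiting growth 50%. Pentamidine positive control.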

Leishmania braziliensis = assay: Antileishmanial activity against Leishmania braziliensis MHOM/BR/95/IOCL-2033 promastigotes after 24 hrs; assay type: functional, organism-based; in short: as §1

Row | IC50 (Leishmania guyanensis) [µM] | IC50 (Leishmania braziliensis) [µM] | Structure (SMILES)
1 | 0.9 | 2.9 | N=C(N)c1ccc(OCCCCCOc2ccc(C(=N)N)cc2)cc1 [PENTAMIDINE]
2 | 104 | 321 | COc1c(OC)c2c3c(nccc3c1OC)C(=O)c1ccccc1-2 [HOMOMOSCHATOLINE]
3 | 438 | 253 | Nc1nccc(-c2nccc3c4ccccc4n(O)c23)n1
4 | > 613 | 34.8 | Nc1nccc(-c2nccc3c2[nH]c2ccccc23)n1 [ANNOMONTINE]

Row | Structure (SMILES) | IC50 (Leishmania guyanensis) [µM] | IC50 (Leishmania braziliensis) [µM]
5 | O=C1c2ccccc2-c2c3c(cc4ccnc1c24)OCO3 [LIRIODENINE] | 21.5 | 58.5

Source: ChEMBL document CHEMBL1157262, “A pyrimidine-beta-carboline and other alkaloids from Annona foetida with antileishmanial activity” (J Nat Prod, 2006)
